Data published in ChEMBL document CHEMBL1154037, “In vivo targeting of tumor-associated carbonic anhydrases using acetazolamide derivatives” (Bioorg Med Chem Lett, 2009).
The source made the active and inactive calls. The rule behind the calls is not given here.

Tests used:
Liver = assay: Drug uptake in human LS 174T cells xenografted BALB/c nu/nu mouse liver at 1.26 umol, iv after 1 hr; type: ADME, organism-based, LS174T; settings: in vivo
Summary of the method: (§1)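 Balb/c nu/nu mice carried subcutaneous LS174T tumors of about 500 mg. They received 680 µg (1.26 µmol) of fluorescent compound in the tail vein and were sacrificed 1 h or 2 h later. Fluorescence microscopy was done on 10 µm sections of tumor, muscle, heart, lung, intestine, spleen, kidney and liver. Exposures were 900 ms (1 h) and 1100 ms (2 h).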

Kidney = assay: Drug uptake in human LS 174T cells xenografted BALB/c nu/nu mouse kidney at 1.26 umol, iv after 1 hr; type: ADME, organism-based, LS174T; settings: in vivo; summary of the method: as §1
Mus musculus [1] = assay: Drug uptake in human LS 174T cells xenografted BALB/c nu/nu mouse at 1.26 umol, iv after 2 hrs; type: ADME, organism-based, LS174T; settings: in vivo; summary of the method: as §1
Intestine = assay: Drug uptake in human LS 174T cells xenografted BALB/c nu/nu mouse intestine at 1.26 umol, iv after 1 hr; type: ADME, organism-based, LS174T; settings: in vivo; summary of the method: as §1
[2] = Drug uptake in human LS 174T cells assessed as increase in fluorescence intensity at 3 uM by FACS method relative to untreated control; type: ADME, cell-based; settings: ls174t
Summary of the method: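 LS174T cells were incubated with fluorescein-labelled compound at 0.26 or 3 µM and analysed by flow cytometry in the FITC channel. Mean fluorescence was compared with unstained cells. Free FAM served as a dye control, and polyclonal anti-CA IX staining confirmed antigen presence.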

Mus musculus [3] = assay: Drug uptake in human LS 174T cells xenografted BALB/c nu/nu mouse at 1.26 umol, iv after 1 hr; type: ADME, organism-based, LS174T; settings: in vivo; summary of the method: as §1
Carbonic anhydrase 9 [4] = biological target: T1, Carbonic anhydrase 9 (Homo sapiens, UniProt Q16790); assay: Inhibition of human CA9 catalytic domain using 4-nitrophenylacetate substrate by colorimetry
Summary of the method: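 CA IX esterase activity was measured colorimetrically via conversion of 4-nitrophenylacetate and reported as Ki. Line 15 was run in the presence of 10 µM mouse serum albumin.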

LS174T [5] = assay: Antitumor activity against human LS 174T cells xenografted BALB/c nu/nu mouse assessed as inhibition of tumor growth at 25 mg/kg, ip; type: functional, organism-based; parameters: dose 25 mg/kg
Summary of the method: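 Balb/c nude mice with subcutaneous LS174T human colorectal xenografts, dosed i.p. at 25 mg/kg/day. Vehicle controls received saline containing 15% (v/v) DMSO i.v. Tumor growth was followed as mean tumor volume ± SE, n = 5 per group. Body weight was also tracked as % of day-1 weight.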

Mus musculus [6] = assay: Toxicity in human SK-RC-52 cells xenografted BALB/c nu/nu mouse assessed as effect on body weight at 25 mg/kg, ip; type: organism-based; parameters: dose 25 mg/kg, route intraperitoneal; settings: in vivo
Albumin = Albumin (Homo sapiens, UniProt P02768); assay: Binding affinity to HSA by isothermal titration calorimetry; type: ADME
Sequence of Albumin (P02768 whole entry): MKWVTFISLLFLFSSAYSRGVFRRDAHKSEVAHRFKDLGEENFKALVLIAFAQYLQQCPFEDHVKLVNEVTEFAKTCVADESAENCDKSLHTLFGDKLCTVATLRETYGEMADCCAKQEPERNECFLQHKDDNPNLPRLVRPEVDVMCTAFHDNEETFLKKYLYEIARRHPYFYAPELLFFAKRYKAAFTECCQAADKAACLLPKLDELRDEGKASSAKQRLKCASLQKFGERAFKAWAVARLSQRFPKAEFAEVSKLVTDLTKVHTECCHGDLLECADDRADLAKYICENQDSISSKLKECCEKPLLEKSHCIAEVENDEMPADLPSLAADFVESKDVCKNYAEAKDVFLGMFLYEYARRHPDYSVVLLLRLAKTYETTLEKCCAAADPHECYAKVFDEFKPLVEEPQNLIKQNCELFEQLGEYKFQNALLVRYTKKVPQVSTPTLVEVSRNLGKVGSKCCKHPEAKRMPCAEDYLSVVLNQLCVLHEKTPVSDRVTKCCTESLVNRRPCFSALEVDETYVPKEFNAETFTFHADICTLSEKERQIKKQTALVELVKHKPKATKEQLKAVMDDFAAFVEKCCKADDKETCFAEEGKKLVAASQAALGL

Blood [7] = assay: Drug level in human LS 174T cells xenografted BALB/c nu/nu mouse blood at 0.5 umol. iv; type: ADME, cell-based, LS174T; settings: in vivo, read-out: Drug uptake
Summary of the method: (§2)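 A bolus i.v. injection of 340 µg (0.5 µmol) was given to tumor-bearing mice. Blood concentration was estimated immediately at the end of the bolus injection.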

Carbonic anhydrase 9 [8] = biological target: T1, Carbonic anhydrase 9; assay: Binding affinity to human CA9 catalytic domain by isothermal titration calorimetry
Mus musculus [9] = assay: Toxicity in human SK-RC-52 cells xenografted BALB/c nu/nu mouse assessed as effect on body weight at 340 ug, iv administered as 5 weekly injection schedule for 3 consecutive weeks; type: organism-based; settings: in vivo
Summary of the method: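 SK-RC-52 xenografted Balb/c nude mice, n = 5, given 340 µg (17 mg/kg) per injection i.v. in saline with 15% (v/v) DMSO. Body weight was monitored during therapy and expressed as % of body weight on day 1 of treatment.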

Homo sapiens [10] = assay: Antitumor activity against human SK-RC-52 cells xenografted BALB/c nu/nu mouse assessed as inhibition of tumor growth at 340 ug, iv administered as 5 weekly injection schedule for 3 consecutive weeks; type: functional, organism-based
Summary of the method: (§3)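 Subcutaneous xenografts in Balb/c nude mice, n = 5 per group. Dosing was 340 µg (17 mg/kg, 0.5 µmol) per injection i.v. Vehicle was saline with 15% (v/v) DMSO, and controls received vehicle alone. Read-out was tumor volume over time, given as mean ± SE.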

LS174T [11] = assay: Antitumor activity against human LS 174T cells xenografted BALB/c nu/nu mouse assessed as inhibition of tumor growth at 340 ug, iv administered as 5 weekly injection schedule for 2 consecutive weeks; type: functional, organism-based; summary of the method: as §3
Blood [12] = assay: Drug level in human SK-RC-52 cells xenografted BALB/c nu/nu mouse blood at 0.5 umol. iv; type: ADME, cell-based; settings: read-out: Drug uptake; summary of the method: as §2
Homo sapiens [13] = assay: Antitumor activity against human SK-RC-52 cells xenografted BALB/c nu/nu mouse assessed as inhibition of tumor growth at 20 mg/kg, ip; type: functional, organism-based; parameters: dose 20 mg/kg
Mus musculus [14] = assay: Toxicity in human SK-RC-52 cells xenografted BALB/c nu/nu mouse assessed as effect on body weight at 20 mg/kg, ip; type: organism-based; parameters: dose 20 mg/kg, route intraperitoneal; settings: in vivo

## NS(=O)(=O)c1nnc(NC(=O)c2ccc(-c3c4ccc(=O)cc-4oc4cc(O)ccc34)c(C(=O)O)c2)s1
Liver
  Drug uptake: Active
Kidney
  Drug uptake: Active
Mus musculus [1]
  Drug uptake: Active
Intestine
  Drug uptake: Active
[2]
  fold change (FC): > 10
Mus musculus [3]
  Drug uptake: Active
Carbonic anhydrase 9 [4]
  Ki: 220 nM

## O=c1[nH]cc(F)c(=O)[nH]1 [FLUOROURACIL]
LS174T [5]
  Activity: Active
Mus musculus [6]
  Activity: Toxic

## NS(=O)(=O)c1nnc(NC(=O)CCC(=O)NC(CCCCNC(=O)CCCc2ccc(I)cc2)C(=O)O)s1 (stereo not drawn)
Albumin
  Kd: 820 nM
Blood [7]
  concentration: 250 µM
Carbonic anhydrase 9 [8]
  Kd: 3.2 nM
Mus musculus [9]
  Activity: Non-toxic
Homo sapiens [10]
  Activity: Active
LS174T [11]
  Activity: inactive
Blood [12]
  concentration: 250 µM

## CCN(CC)CCNC(=O)c1c(C)[nH]c(/C=C2\C(=O)Nc3ccc(F)cc32)c1C [SUNITINIB]
Homo sapiens [13]
  Activity: Active
Mus musculus [14]
  Activity: Non-toxic
